# Source: PubChem (several laboratories)
# Compounds with a hit are over-represented: about 2% of the library has one in this group of screens.
# PABP polyA inh – PABP poly(A) RNA binding inhibitors, primary screen, biochemical, fluorescence polarization, uHTS | Polyadenylate-binding protein 1 (Homo sapiens), P11940 | inhibition, % at 35 µM | 290,000 compounds, 1% hits | AID 2014, 2009;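 also: calls also rest on retests at 20 µM and on dose response follow-up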
# eIF4H FP inh – human eIF4H binding inhibitors, primary screen, translation initiation inhibitor project, biochemical, uHTS, fluorescence polarization. 290,000 compounds, 0.94% hits. eIF4H fluorescence polarization binding assay. inhibition, % at 35 µM. Eukaryotic translation initiation factor 4H (Homo sapiens), Q15056;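 also: calls also rest on retests at 20 µM and on dose response follow-up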
# PABP1 MLLE inh – inhibitors of PABP1 MLLE–PAM2 peptide binding, primary screen, biochemical, fluorescence polarization, FITC-PAM2, GST-MLLE | inhibition, % at 20 µM | 360,000 compounds, 0.36% hits | AID 588489, 2011; in the data active = inhibition above about 35%, passing the limit was not always enough;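 also: plate controls were DMSO wells with GST-MLLE for no effect and wells lacking GST-MLLE protein for full effect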
# HCV NS3 hel inh – inhibitors of HCV NS3 helicase, primary screen, biochemical, Cy5 molecular beacon fluorescence. Hepatitis C virus NS3 helicase. NS3 helicase DNA unwinding. inhibition, % at 10.9 µM. 290,000 compounds, 0.56% hits. AID 1800, 2009;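 active = inhibition above the mean of all tested compounds plus 3 SD, set per campaign, cut at about 35% in these data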;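 also: 0% = DMSO wells and 100% = thioflavine S control wells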
#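 System: NS3 helicase fragment of HCV / Schedule: 1 h at 25 °C / Control set: DMSO alone as 0% and 110 µM thioflavine S as 100% / Reagent: Cy5/quencher beacon DNA duplex and ATP to start / Technique: Cy5 fluorescence / Replication: singlicate / Evaluation: % inhibition of end-to-start signal ratio versus controls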
# core dimer inh – inhibitors of HCV core protein dimerization, primary screen, biochemical, TR-FRET, high-throughput; TR-FRET GST/Flag-core106 dimerization, 1536-well; inhibition, % at 5 µM; 300,000 compounds, 0.33% hits; AID 1899, 2009;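 active = inhibition above the mean of all tested compounds plus 3 SD, set per screening campaign, cut at about 45% in these data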
#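 Assay system: tagged HCV core106 pair (GST and Flag); medium: KF-containing HEPES buffer, pH 7.45, DTT, CHAPS, BSA; also added: Eu donor and XL665 acceptor anti-tag antibodies; dosing: 5 µM single dose; timing: compound-protein-antibody incubation 4 h at 22.5 °C; signal: TR-FRET 671 and 617 nm emission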
# DNA FID counter – compounds displacing fluorescent DNA intercalator, primary screen, artefact control for HCV NS3 helicase inhibitor project, biochemical, FID fluorescence. DNA fluorescent intercalator displacement. inhibition, % at 7.9 µM. 290,000 compounds, 0.17% hits; in the data active = inhibition above about 37%;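 also: 0% = vehicle and 100% = reference compound; higher means more ethidium bromide displaced from hairpin DNA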
# * = called active by the depositor; ? = inconclusive; nt = not tested or not shown; + = active, no number. Unless noted, no rule for the calls is given here.
SMILES,PABP polyA inh,eIF4H FP inh,PABP1 MLLE inh,HCV NS3 hel inh,core dimer inh,DNA FID counter
COc1ccc(NS(=O)(=O)c2ccc(N3CCOCC3)c(NC(=O)c3ccccc3Cl)c2)cc1,10,0,5,-14,7,-12
CC(=O)c1ccc(OCCCC(=O)NC2=NCCS2)cc1,0,7,39*,5,-2,0
O=C1OC(c2cccs2)=N/C1=C/c1ccc(-c2cccc(C(=O)O)c2)o1,+,89,-87,30,nt,-17
O=S(=O)(NCc1ccc(F)cc1)c1ccc(-n2cccn2)cc1,4,0,-12,-5,0,-12
CCCCNC(=S)N(C)/N=C/c1ccc(OCc2ccc(C(=O)OC)cc2)c(OC)c1,61*,3,-9,10,-3,-2
CC(C)(C)S(=O)N1Cc2cc(C(=O)N3CCOCC3)nc(-c3cccc(Br)c3)c2[C@@H]1CCO (some centres undefined),nt,nt,0,nt,nt,nt
C=CCn1c(SCC(=O)NC2CCS(=O)(=O)C2)nc2scc(C3CC3)c2c1=O (centres undefined),0,-5,-25,-15,8,-7
CCc1cccc(NC(=O)CCCn2c(=O)[nH]c3ccsc3c2=O)c1,-7,-1,-1,0,-6,-18
O=c1[nH]cnc2c1ncn2C1OC(CO)CC1F (centres undefined),nt,nt,14,nt,nt,nt
O=[N+]([O-])c1ccc(Cl)c(-c2ccc(/C=N/c3c(-c4ccco4)nc4ccccn34)o2)c1,74*,?,2,23,8,8
O=[N+]([O-])c1c(NCc2ccco2)ccc2nonc12,81*,123*,9,25,-1,2
O=C(OCc1cn([C@@H]2C[C@H](c3ccc(Cl)cc3)N(C(=O)C3CCCCC3)C[C@H]2O)nn1)c1ccccc1,nt,nt,-25,nt,nt,nt
Cc1ccc(-c2nc3ccc(Cl)cn3c2Cc2cccc(Cl)c2)cc1,nt,nt,-7,nt,nt,nt
Cc1ccc(NC(=O)CNc2ccccc2N2CCCC2=O)cc1S(=O)(=O)N1CCCCC1,nt,nt,-10,nt,nt,nt
COc1ccccc1NC(=O)CSc1ccc(-c2ccco2)nn1,2,2,14,24,17,-26
COC(=O)CCC(=O)c1ccn(S(=O)(=O)c2ccccc2)c1,4,-3,10,-4,-18,-11
CC1(C)CC(=O)C/C(=N/NC(=O)c2ccc(-c3ccccc3)cc2)C1,-4,3,-19,-14,-10,-18
C=CCn1c(SCC(=O)c2ccc(CNC(C)=O)o2)nc2scc(C3CC3)c2c1=O,28,77*,-47,24,48*,-27
c1ccc(OCc2nn3c(-c4ccncc4)nnc3s2)cc1,1,-6,-4,4,-4,-9
CCOc1cc2c(C#N)c(N3CCOCC3)nc(N)c2c(N)n1,57*,73*,7,nt,1,nt
O=C(O)c1ccc(CNC(=O)C2CCN(S(=O)(=O)c3cccs3)CC2)cc1,nt,nt,9,nt,nt,nt
COc1ccc(NC(=O)CN(C)CC(=O)N2CC(=O)Nc3ccccc32)cc1,nt,nt,-10,nt,nt,nt
CC(Oc1ccccc1Cl)C(=O)Nc1ccc(S(=O)(=O)N2CCN(C)CC2)cc1 (centres undefined),nt,nt,40*,nt,nt,nt
CCCN(CCC)CCCNC(=S)Nc1ccc2nc(N3CCCC3)cc(C)c2c1,46,19,-29,1,-6,43*
CCn1c(C)nc2cc(C(N)=O)ccc21,67*,99*,-3,5,-9,-3
c1ccc(Cc2nnc3sc(-c4ccncc4)nn23)cc1,0,-1,42*,4,-3,0
O=C(Cc1ccc(S(=O)(=O)N2CCOCC2)s1)Nc1nc2c(s1)CCCC2,42*,60*,9,23,84*,-12
COC(=O)CC1=C(C(=O)OC)C(c2ccncc2)C(C#N)=C(N)O1 (centres undefined),105*,109,3,2,1,-3
CCN(CC(=O)N1CCCC1)S(=O)(=O)c1ccccc1,62*,72*,2,-17,nt,-1
